Test results as given in publication PMC3131532 (Chemistry & biology, 2011).

Key:
[1] = target: T1, PfSENP1 (Plasmodium falciparum, UniProt Q8I583); test: PfSUMO-pro cleavage assay with recombinant PfSENP1; assay type: biochemical; details: gel assay; VEA-260 0–200 µM; JCP analogs 0–300 µM; NEM 10 mM
Method in brief: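 Recombinant PfSENP1, His6-tagged (imidazole-eluted) or untagged (released from CPD fusion with 100 µM InsP6), expressed in E. coli BL21(DE3) for 3 hr at 30°C after 0.1 mM IPTG induction. Enzyme pretreated with test compound or 10 mM N-ethylmaleimide; for the 0–200 µM series, PfSENP1 was 100 nM. PfSUMO-pro then added; reactions run on SDS-PAGE with Coomassie-type staining. No-enzyme substrate lane served as control.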

[2] = tested on: PfSENP activity in parasite lysates; test: PfSUMO-pro processing assay in parasite lysates; assay type: biochemical, Plasmodium falciparum; details: mixed stage lysates; VEA-260 0–200 µM; NEM 10 mM; hSUMO-VS 10 µM
Method in brief: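 Soluble mixed-stage parasite lysate was pretreated with test compound, NEM or hSUMO-VS, then given PfSUMO-pro substrate. For the library screen, 10 µg lysate was preincubated 30 min at room temperature with 100 µM (final) test compound from a DMSO stock. PfSUMO-pro was then added at 10 µM final for 1 h at 37°C. Reactions were quenched with SDS loading dye, resolved by SDS-PAGE and stained with Gelcode Blue. Controls were DMSO-treated lysate and substrate without lysate.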

[3] = target: T1, PfSENP1; test: SENP fluorogenic substrate; assay type: biochemical; details: read-out: IC50 PfSENP1; substrate QTGG-AFC
[4] = target: T2, hSENP1 (Homo sapiens, UniProt Q9P0U3); test: SENP fluorogenic substrate; assay type: biochemical; details: read-out: IC50 hSENP1; substrate QTGG-AFC
T2 sequence (Q9P0U3 419-644 limits assumed): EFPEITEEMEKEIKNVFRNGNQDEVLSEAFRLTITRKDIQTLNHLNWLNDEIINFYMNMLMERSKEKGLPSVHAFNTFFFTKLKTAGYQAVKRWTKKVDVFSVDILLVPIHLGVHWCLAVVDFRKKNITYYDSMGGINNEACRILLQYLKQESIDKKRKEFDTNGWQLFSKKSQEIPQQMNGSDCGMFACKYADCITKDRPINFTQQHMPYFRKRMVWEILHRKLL

[5] = target: T3, hSENP2 (Homo sapiens, UniProt Q9HC62); test: SENP fluorogenic substrate; assay type: biochemical; details: read-out: IC50 hSENP2; substrate QTGG-AFC
T3 sequence (Q9HC62 1-589): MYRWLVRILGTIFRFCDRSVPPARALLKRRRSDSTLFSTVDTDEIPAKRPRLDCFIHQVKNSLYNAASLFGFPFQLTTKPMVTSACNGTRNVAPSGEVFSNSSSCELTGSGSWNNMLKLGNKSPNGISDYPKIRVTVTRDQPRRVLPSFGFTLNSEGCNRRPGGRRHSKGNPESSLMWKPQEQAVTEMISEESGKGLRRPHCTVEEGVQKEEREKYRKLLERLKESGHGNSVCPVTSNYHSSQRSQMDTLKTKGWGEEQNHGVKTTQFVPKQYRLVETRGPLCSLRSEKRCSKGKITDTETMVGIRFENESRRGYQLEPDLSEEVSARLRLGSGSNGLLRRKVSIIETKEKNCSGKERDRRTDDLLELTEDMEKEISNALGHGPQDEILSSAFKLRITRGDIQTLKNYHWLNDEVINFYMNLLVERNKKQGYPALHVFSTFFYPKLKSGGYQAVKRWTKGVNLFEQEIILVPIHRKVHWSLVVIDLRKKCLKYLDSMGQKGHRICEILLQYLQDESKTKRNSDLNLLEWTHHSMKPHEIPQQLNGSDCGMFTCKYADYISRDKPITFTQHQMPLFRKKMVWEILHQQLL

[6] = target: T4, hSENP6 (Homo sapiens, UniProt Q9GZR1); test: SENP fluorogenic substrate; assay type: biochemical; details: read-out: IC50 hSENP6; substrate LRGG-AFC
T4 sequence (Q9GZR1 1-1112): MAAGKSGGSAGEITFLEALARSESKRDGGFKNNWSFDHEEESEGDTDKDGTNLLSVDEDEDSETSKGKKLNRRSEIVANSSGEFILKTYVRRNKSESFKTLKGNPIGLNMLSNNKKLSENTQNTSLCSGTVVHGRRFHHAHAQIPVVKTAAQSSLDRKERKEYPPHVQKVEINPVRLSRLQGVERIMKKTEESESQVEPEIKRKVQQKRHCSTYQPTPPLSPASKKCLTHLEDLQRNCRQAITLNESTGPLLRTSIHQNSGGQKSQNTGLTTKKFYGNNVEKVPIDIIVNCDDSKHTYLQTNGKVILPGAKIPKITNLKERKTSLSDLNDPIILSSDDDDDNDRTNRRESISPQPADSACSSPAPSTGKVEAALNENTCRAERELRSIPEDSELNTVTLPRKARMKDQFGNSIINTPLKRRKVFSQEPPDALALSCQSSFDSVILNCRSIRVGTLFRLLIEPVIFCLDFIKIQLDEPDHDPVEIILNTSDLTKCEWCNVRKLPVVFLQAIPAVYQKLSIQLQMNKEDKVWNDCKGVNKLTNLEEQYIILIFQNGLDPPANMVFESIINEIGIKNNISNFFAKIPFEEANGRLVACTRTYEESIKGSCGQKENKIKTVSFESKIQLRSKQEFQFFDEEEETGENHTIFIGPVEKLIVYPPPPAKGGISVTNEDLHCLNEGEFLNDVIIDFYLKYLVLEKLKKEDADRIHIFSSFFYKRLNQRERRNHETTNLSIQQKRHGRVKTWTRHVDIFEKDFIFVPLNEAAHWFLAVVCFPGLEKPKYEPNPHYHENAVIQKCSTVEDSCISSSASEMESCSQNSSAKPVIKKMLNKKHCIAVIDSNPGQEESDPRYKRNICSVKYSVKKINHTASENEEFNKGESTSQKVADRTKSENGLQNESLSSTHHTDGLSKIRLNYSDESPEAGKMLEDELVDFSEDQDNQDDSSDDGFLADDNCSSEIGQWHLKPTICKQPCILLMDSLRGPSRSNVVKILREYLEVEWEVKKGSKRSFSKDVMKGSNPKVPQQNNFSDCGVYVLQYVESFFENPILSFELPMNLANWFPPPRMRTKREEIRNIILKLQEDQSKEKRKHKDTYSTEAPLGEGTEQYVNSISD

[7] = target: T5, hSENP8 (deNEDDylase) (Homo sapiens, UniProt Q96LD8); test: fluorogenic substrate; assay type: biochemical; details: read-out: IC50 hSENP8 (deNEDDylase); substrate LRGG-AFC
T5 sequence (Q96LD8 1-212): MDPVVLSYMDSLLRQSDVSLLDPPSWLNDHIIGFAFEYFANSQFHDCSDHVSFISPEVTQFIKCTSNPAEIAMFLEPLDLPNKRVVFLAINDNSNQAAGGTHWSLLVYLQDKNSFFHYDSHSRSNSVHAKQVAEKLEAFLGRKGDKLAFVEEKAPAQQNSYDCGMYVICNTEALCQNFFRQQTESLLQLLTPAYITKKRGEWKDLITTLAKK

[8] = target: T6, UCH-L3 (Homo sapiens, UniProt P15374); test: DUB fluorogenic substrate; assay type: biochemical; details: read-out: IC50 UCH-L3; substrate LRGG-AFC
T6 sequence (P15374 1-230): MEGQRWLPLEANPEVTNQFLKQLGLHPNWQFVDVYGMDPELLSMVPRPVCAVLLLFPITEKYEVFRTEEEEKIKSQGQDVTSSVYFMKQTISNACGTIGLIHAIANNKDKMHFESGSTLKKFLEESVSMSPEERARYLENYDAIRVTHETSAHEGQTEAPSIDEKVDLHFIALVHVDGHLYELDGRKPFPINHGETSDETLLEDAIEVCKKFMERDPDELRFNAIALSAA

[9] = target: T1, PfSENP1; test: Reversibility of PfSENP1 inhibition; assay type: biochemical; details: 200 µM inhibitor, 2 hr 37°C, then dilution and Ni-NTA enrichment
Method in brief: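 PfSENP1 (200 nM) exposed to test compound (200 µM), N-ethylmaleimide (10 mM) or DMSO for 2 hr at 37°C. Input sample taken. Treated enzyme then diluted, recaptured on Ni2+-NTA and eluted with 300 mM imidazole. Input and eluate each added to PfSUMO-pro; cleavage resolved by SDS-PAGE with protein stain.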

[10] = tested on: falcipains 1/2/3; test: Competition for labeling with activity-based probes; assay type: biochemical, Plasmodium falciparum; details: mixed-stage lysates; VEA-260 0–250 µM
Method in brief: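 Mixed-stage P. falciparum total lysates were pretreated with test compound (0–250 µM), or with unlabelled DCG-04 (100 µM) as a competition control, then labelled with 125I-DCG-04. Proteins were resolved by SDS-PAGE, and residual probe labelling was read by autoradiography.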

Row | IC50 [6] [µM] | IC50 [8] [µM] | reversibility of PfSENP1 inhibition [9] | SMILES | inhibition of PfSUMO-pro cleavage by recombinant PfSENP1 [1] | inhibition of PfSENP activity in parasite lysates [2] | IC50 [3] [µM] | IC50 [4] [µM] | IC50 [5] [µM] | IC50 [7] [µM] | inhibition of falcipains (residual probe labeling) [10]
1 |  |  |  | CCN1C(=O)C=CC1=O [NEM, N-ethylmaleimide, reference compound] | cleavage was inhibited | processing activity could be blocked |  |  |  |  | 
2 | > 100 | ~100 | irreversible inhibitor | O=C(O)c1cccc(C(=O)NCc2ccc(C(=O)NNC(=O)[C@H]3O[C@@H]3C(=O)N(Cc3cccc4ccccc34)Cc3cccc4ccccc34)cc2)c1 [VEA-260] | as potent as the original JCP-666 | as potent as the original JCP-666 | 16.2 | 7.1 | 3.7 | 9.1 | did not inhibit any of the falcipains
